From ChEMBL document CHEMBL1122815, “Synthesis and hypoglycemic activity of N-alkylated hydrazonopropionic acids” (J Med Chem, 1985)

test system: Cavia porcellus; experiment: Hypoglycemic activity at a dose of 20 mg/kg administered intraperitoneally; assay type: functional; details: dose 50 mg/kg; route intraperitoneal; in the assay text read “50 mg/kg” for “20 mg/kg”
Outline: (§1)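 Guinea pigs fasted from about 20 h before and throughout the study, with free access to water; six animals per dose group. Compound was given ip as a neutral solution, and a parallel control group received physiological NaCl ip. Ear-vein blood (10 μL) was taken before dosing and then hourly to 6 h. Glucose was measured by hexokinase on the hemolysate. The effect was calculated as the % difference of the lowest glucose relative to the initial value. U-test, p ≤ 0.05.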

SMILES	Decrease in blood glucose
CCCCCCCCCN/N=C(\C)C(=O)O	25%

test system: Cavia porcellus; experiment: Hypoglycemic activity was given as differences between the mean changes in blood glucose concentration in control group and the treated group after a dose of 25 mg/kg, ip; assay type: functional; details: route intraperitoneal; outline: as §1

SMILES	Decrease in blood glucose
C/C(=N\NCCc1ccccc1)C(=O)O	40%
C/C(=N\NC/C=C/c1ccc(Cl)cc1)C(=O)O	9%
C/C(=N\NCCCC1CCCC1)C(=O)O	68%
C/C(=N\NC/C=C/c1cccc(Cl)c1)C(=O)O	14%
C/C(=N\NCCc1ccc(F)cc1)C(=O)O	21%
CCC/C=C/CN/N=C(\C)C(=O)O	43%
C/C(=N\NC/C=C/c1ccccc1)C(=O)[O-].[Na+]	15%
C/C(=N\NCCOc1ccccc1)C(=O)O	22%
CC/C=C/CCN/N=C(\C)C(=O)O	82%
C/C(=N\NCCCCc1ccccc1)C(=O)[O-].[Na+]	34%
CCCCCCCCN/N=C(\C)C(=O)O	69%
C/C(=N\NC/C=C/c1cccc(C)c1)C(=O)O	22%
C/C(=N\NCc1ccccc1)C(=O)O	7%
CCCN/N=C(\C)C(=O)O	24%
CCCCCCCN/N=C(\C)C(=O)O	70%
COc1ccc(CCN/N=C(\C)C(=O)O)cc1	7%
C/C(=N\NCCc1ccc(Cl)cc1)C(=O)O	11%

SMILES	Decrease in blood glucose
C/C(=N\NCCc1ccc(C)cc1)C(=O)O	8%
CCC(C)CCCN/N=C(\C)C(=O)O (centres undefined)	41%
C/C(=N\NCC/C=C/c1ccccc1)C(=O)O	15%
CCCCN/N=C(\C)C(=O)O	41%
CCCOCCCCN/N=C(\C)C(=O)O	22%
C/C(=C\CN/N=C(\C)C(=O)O)c1ccccc1	20%
C=CCCCCN/N=C(\C)C(=O)[O-].[Na+]	60%
COCCCCCCN/N=C(\C)C(=O)O	22%
CCCCCCN/N=C(\C)C(=O)O	72%
CCCCCN/N=C(\C)C(=O)[O-].[Na+]	45%
C/C(=N\NCCCC1CCCCC1)C(=O)[O-].[Na+]	13%
CCOC(=O)/C(C)=N/NCCc1ccccc1	14%
CCCCCC(C)N/N=C(\C)C(=O)O (centres undefined)	45%
C/C(=N\NCCC1CCCCC1)C(=O)O	48%
C/C(=N\NCCc1cccc(C)c1)C(=O)[O-].[Na+]	24%
N=C(N)NC(=N)NCCc1ccccc1 [PHENFORMIN]	70%

test system: Cavia porcellus; experiment: Hypoglycemic activity was given as differences between the mean changes in blood glucose concentration in control group and the treated group after a dose of 50 mg/kg, ip; assay type: functional; details: route intraperitoneal; outline: as §1

SMILES	Decrease in blood glucose
C/C(=N\NC/C=C/c1cccc(Cl)c1)C(=O)O	6%
C/C(=N\NCC(C)Cc1ccccc1)C(=O)O (centres undefined)	22%
C/C(=N\NCCCc1ccccc1)C(=O)[O-].[Na+]	23%
C/C(=N\NCCc1ccccc1)C(N)=O	15%
C/C(=N\NCCc1ccccc1C)C(=O)O	14%
C/C(=N\NCCc1cccc(C(F)(F)F)c1)C(=O)O	13%
C/C(=N\NC(C)Cc1ccccc1)C(=O)[O-].[Na+] (centres undefined)	14%
C/C(=N\NCC(C)c1ccccc1)C(=O)[O-].[Na+] (centres undefined)	15%

test system: not listed separately; experiment: Lethal dose on oral administration to rats was determined; assay type: toxicity, organism-based; details: rat, in vivo

SMILES	LD50
C/C(=N\NCCC1CCCCC1)C(=O)O	520 mg/kg
C/C(=C/c1ccccc1)CN/N=C(\C)C(=O)O	680 mg/kg
